Results from ChEMBL document CHEMBL1125204, “Synthesis and biological activity of sinefungin analogues” (J Med Chem, 1991).

Key:
Leishmania donovani [1] = assay: (§1) Apparent kinetic activity measured for protein carboxyl methyltransferase in Leishmania donovani promastigotes; assay type: ADME, organism-based; conditions: in vitro
In short: (§2)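 Cell-free extracts of L. donovani promastigotes (strain LRC L-52) assayed for S-adenosylmethionine:protein-carboxyl methyltransferase activity, with α-globulin as the methyl-accepting substrate. Kinetic constants came from Lineweaver–Burk plots and were expressed as a Ki/Km ratio. Protein was measured by the Bradford dye-binding method against a bovine serum albumin standard.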

Leishmania donovani [2] = assay: Thymidine uptake and incorporation in Leishmania donovani promastigotes measured in the TCA insoluble material.; assay type: functional
In short: (§3)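 Promastigotes at 5×10^8 cells/mL in DMEM/RPMI/FCS medium at 26 °C, equilibrated 3–4 h, then exposed 4 h to compound alone or with 0.026 μM sinefungin. Labelled 1 h with 2.5 μCi/mL [methyl-3H]thymidine and washed in cold PBS. Uptake taken from cold TCA-soluble fraction, incorporation from TCA-insoluble fraction. Protein measured by Lowry method.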

Leishmania donovani [3] = assay: Thymidine uptake and incorporation in Leishmania donovani promastigotes measured in the TCA soluble material.; assay type: functional; in short: as §3
Leishmania donovani [4] = assay: Thymidine uptake and incorporation in Leishmania donovani promastigotes measured in the TCA insoluble material in the presence of sinefungin (0.026 uM).; assay type: functional; in short: as §3
Leishmania donovani [5] = assay: Cell growth of Leishmania donovani promastigotes measured at 0h of 0.26 uM sinefungin treatment before compound addition.; assay type: functional
In short: (§4)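 L. donovani LRC L-52 promastigotes, 0.5×10^6 in 500 μL, grown at 26 °C in 45% DMEM/45% RPMI 1640 (25 mM HEPES pH 7.4) with 10% heat-inactivated FCS. Compounds in water added with 0.26 μM sinefungin. Duplicate wells beside untreated cultures; hemacytometer counts; growth inhibition expressed as % of untreated.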

Leishmania donovani [6] = assay: Thymidine uptake and incorporation in Leishmania donovani promastigotes measured in the TCA soluble material in the presence of sinefungin (0.026 uM).; assay type: functional; in short: as §3
Leishmania donovani [7] = assay: Thymidine uptake and incorporation in Leishmania donovani promastigotes measured in the TCA insoluble material at a concentration 23.3 uM in the presence of sinefungin (0.026 uM).; assay type: functional; in short: as §3
Leishmania donovani [8] = assay: Thymidine uptake and incorporation in Leishmania donovani promastigotes measured in the TCA insoluble material at a concentration 11.6 uM.; assay type: functional; in short: as §3
Leishmania donovani [9] = assay: Thymidine uptake and incorporation in Leishmania donovani promastigotes measured in the TCA insoluble material at a concentration 23.3 uM.; assay type: functional; in short: as §3
Leishmania donovani [10] = assay: as §1; assay type: organism-based; in short: as §2
Leishmania donovani [11] = assay: Thymidine uptake and incorporation in Leishmania donovani promastigotes measured in the TCA insoluble material at a concentration 11.6 uM in the presence of sinefungin (0.026 uM).; assay type: functional; in short: as §3
Leishmania donovani [12] = assay: Cell growth of Leishmania donovani promastigotes measured at 48 hr of 0.26 uM sinefungin treatment before compound (260 uM) addition.; assay type: functional; in short: as §4
Leishmania donovani [13] = assay: Thymidine uptake and incorporation in Leishmania donovani promastigotes measured in the TCA soluble material at a concentration 11.6 uM.; assay type: functional; in short: as §3
Leishmania donovani [14] = assay: Cell growth of Leishmania donovani promastigotes measured at 16h of 0.26 uM sinefungin treatment before compound (260 uM) addition.; assay type: functional; in short: as §4
Leishmania donovani [15] = assay: Cell growth of Leishmania donovani promastigotes measured at 0h of 0.26 uM sinefungin treatment before compound (260 uM) addition.; assay type: functional; in short: as §4
Leishmania donovani [16] = assay: Cell growth of Leishmania donovani promastigotes measured at 24 hr of 0.26 uM sinefungin treatment before compound (260 uM) addition.; assay type: functional; in short: as §4
Leishmania donovani [17] = assay: Thymidine uptake and incorporation in Leishmania donovani promastigotes measured in the TCA soluble material at a concentration 23.3 uM.; assay type: functional; in short: as §3
[18] = It is the ratio of Ki value to that of Km.; assay type: ADME
In short: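 Ki/Km ratio for protein-carboxyl methyltransferase in cell-free promastigote extracts, α-globulin as substrate. Ki and Km read from Lineweaver–Burk plots.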

Leishmania donovani [19] = assay: Thymidine uptake and incorporation in Leishmania donovani promastigotes measured in the TCA soluble material at a concentration 23.3 uM in the presence of sinefungin (0.026 uM).; assay type: functional; in short: as §3
Leishmania donovani [20] = assay: Cell growth of Leishmania donovani promastigotes measured at 0h of 0.26 uM sinefungin treatment before compound (156 uM) addition.; assay type: functional; in short: as §4
Leishmania donovani [21] = assay: Cell growth of Leishmania donovani promastigotes measured at 24 hr of 0.26 uM sinefungin treatment before compound (156 uM) addition.; assay type: functional; in short: as §4
Leishmania donovani [22] = assay: Cell growth of Leishmania donovani promastigotes measured at 48 hr of 0.26 uM sinefungin treatment before compound (156 uM) addition.; assay type: functional; in short: as §4
Leishmania donovani [23] = assay: Thymidine uptake and incorporation in Leishmania donovani promastigotes measured in the TCA soluble material at a concentration 2.1 uM.; assay type: functional; in short: as §3
Leishmania donovani [24] = assay: Thymidine uptake and incorporation in Leishmania donovani promastigotes measured in the TCA soluble material at a concentration 2.1 uM in the presence of sinefungin (0.026 uM).; assay type: functional; in short: as §3
Leishmania donovani [25] = assay: Thymidine uptake and incorporation in Leishmania donovani promastigotes measured in the TCA insoluble material at a concentration 2.1 uM in the presence of sinefungin (0.026 uM).; assay type: functional; in short: as §3
Leishmania donovani [26] = assay: Thymidine uptake and incorporation in Leishmania donovani promastigotes measured in the TCA insoluble material at a concentration 2.1 uM.; assay type: functional; in short: as §3
Leishmania donovani [27] = assay: Thymidine uptake and incorporation in Leishmania donovani promastigotes measured in the TCA insoluble material at a concentration 1.25 uM.; assay type: functional; in short: as §3
Leishmania donovani [28] = assay: Thymidine uptake and incorporation in Leishmania donovani promastigotes measured in the TCA soluble material at a concentration 1.25 uM.; assay type: functional; in short: as §3
Leishmania donovani [29] = assay: Thymidine uptake and incorporation in Leishmania donovani promastigotes measured in the TCA soluble material at a concentration 1.25 uM in the presence of sinefungin (0.026 uM).; assay type: functional; in short: as §3
Leishmania donovani [30] = assay: Thymidine uptake and incorporation in Leishmania donovani promastigotes measured in the TCA insoluble material at a concentration 1.25 uM in the presence of sinefungin (0.026 uM).; assay type: functional; in short: as §3
Leishmania donovani [31] = assay: Cell growth of Leishmania donovani promastigotes measured at 0h of 0.26 uM sinefungin treatment before compound (148 uM) addition.; assay type: functional; in short: as §4
Leishmania donovani [32] = assay: Cell growth of Leishmania donovani promastigotes measured at 24 hr of 0.26 uM sinefungin treatment before compound (148 uM) addition.; assay type: functional; in short: as §4
Leishmania donovani [33] = assay: Cell growth of Leishmania donovani promastigotes measured at 0h of 0.26 uM sinefungin treatment before compound (130 uM) addition.; assay type: functional; in short: as §4
Leishmania donovani [34] = assay: Thymidine uptake and incorporation in Leishmania donovani promastigotes measured in the TCA insoluble material at a concentration 130 uM in the presence of sinefungin (0.026 uM).; assay type: functional; in short: as §3
Leishmania donovani [35] = assay: Cell growth of Leishmania donovani promastigotes measured at 48 hr of 0.26 uM sinefungin treatment before compound (130 uM) addition.; assay type: functional; in short: as §4
Leishmania donovani [36] = assay: Thymidine uptake and incorporation in Leishmania donovani promastigotes measured in the TCA soluble material at a concentration 130 uM in the presence of sinefungin (0.026 uM).; assay type: functional; in short: as §3
Leishmania donovani [37] = assay: Cell growth of Leishmania donovani promastigotes measured at 24 hr of 0.26 uM sinefungin treatment before compound (130 uM) addition.; assay type: functional; in short: as §4

`C[S+](CC[C@H](N)C(=O)[O-])C[C@H]1O[C@@H](n2cnc3c(N)ncnc32)[C@H](O)[C@@H]1O` (stereo partly specified) [ADEMETIONINE] showed a Km (Leishmania donovani [1]) of 55 µM.

With `Nc1ncnc2c1ncn2C1O[C@H](C[C@@H](N)CC[C@@H](N)C(=O)O)[C@@H](O)[C@H]1O` (stereo partly specified) the Thymidine uptake (Leishmania donovani [2]) was 956745 c.p.m. (mg of protein)-1, the Thymidine uptake (Leishmania donovani [3]) was 1741329 c.p.m. (mg of protein)-1 and the Thymidine uptake (Leishmania donovani [4]) was 2197110 c.p.m. (mg of protein)-1. The Cell growth (Leishmania donovani [5]) was 15% and the Thymidine uptake (Leishmania donovani [6]) was 1583862 c.p.m. (mg of protein)-1.

In the case of `Nc1ncnc2c1ncn2[C@@H]1O[C@H](CC(N)CCCC(O)CO)[C@@H](O)[C@H]1O` (stereo partly specified), the Thymidine uptake (Leishmania donovani [7]) is reported as 3097327 c.p.m. (mg of protein)-1, the Thymidine uptake (Leishmania donovani [8]) is reported as 3148603 c.p.m. (mg of protein)-1 and the Thymidine uptake (Leishmania donovani [9]) is reported as 4079585 c.p.m. (mg of protein)-1. The Ki (Leishmania donovani [10]) was 446 µM, the Thymidine uptake (Leishmania donovani [11]) was 3391425 c.p.m. (mg of protein)-1 and the Cell growth (Leishmania donovani [12]) was 41%. The Thymidine uptake (Leishmania donovani [13]) was 823954 c.p.m. (mg of protein)-1, the Cell growth (Leishmania donovani [14]) was 92% and the Cell growth (Leishmania donovani [15]) was 100%. The Cell growth (Leishmania donovani [16]) was 59%, the Thymidine uptake (Leishmania donovani [17]) was 1020493 c.p.m. (mg of protein)-1 and the Ratio [18] was 8.3. For the same molecule, the Thymidine uptake (Leishmania donovani [19]) was 1230950 c.p.m. (mg of protein)-1.

With `Nc1ncnc2c1ncn2[C@@H]1O[C@H](CC2CCNC2)[C@@H](O)[C@H]1O` (stereo in doubt; 6a) the Ki (Leishmania donovani [10]) was 103 µM, the Cell growth (Leishmania donovani [20]) was 83% and the Cell growth (Leishmania donovani [21]) was 74%. For the same molecule, the Cell growth (Leishmania donovani [22]) was 37% and the Ratio [18] was 2.1.

Molecule `Nc1ncnc2c1ncn2[C@@H]1O[C@H](CSCC[C@H](N)C(=O)O)[C@@H](O)[C@H]1O` [S-ADENOSYLHOMOCYSTEINE] has a Ki (Leishmania donovani [10]) of 7.2 µM and a Ratio [18] of 0.13.

In the case of `Nc1ncnc2c1ncn2[C@@H]1O[C@H](CC(N)CCCC(=O)O)[C@@H](O)[C@H]1O` (stereo in doubt; 3b), the Thymidine uptake (Leishmania donovani [23]) is reported as 1161185 c.p.m. (mg of protein)-1, the Ki (Leishmania donovani [10]) is reported as 380 µM and the Thymidine uptake (Leishmania donovani [24]) is reported as 1973260 c.p.m. (mg of protein)-1. For the same molecule, the Thymidine uptake (Leishmania donovani [25]) was 1861835 c.p.m. (mg of protein)-1, the Thymidine uptake (Leishmania donovani [26]) was 3284127 c.p.m. (mg of protein)-1 and the Ratio [18] was 6.9.

With `Nc1ncnc2c1ncn2[C@@H]1O[C@H](CC(N)CCCC(=O)O)[C@@H](O)[C@H]1O` (stereo in doubt; 3a) the Ki (Leishmania donovani [10]) was 165 µM, the Thymidine uptake (Leishmania donovani [27]) was 1772064 c.p.m. (mg of protein)-1 and the Thymidine uptake (Leishmania donovani [28]) was 1499100 c.p.m. (mg of protein)-1. For the same molecule, the Thymidine uptake (Leishmania donovani [29]) was 1556483 c.p.m. (mg of protein)-1, the Thymidine uptake (Leishmania donovani [30]) was 1459000 c.p.m. (mg of protein)-1 and the Ratio [18] was 3.

`Nc1ncnc2c1ncn2[C@@H]1O[C@H](CC2CCNC2)[C@@H](O)[C@H]1O` (stereo in doubt; 6b) showed a Ki (Leishmania donovani [10]) of 140 µM and a Ratio [18] of 2.9.

For `NCCC(CN)C[C@H]1OC(n2cnc3c(N)ncnc32)[C@H](O)[C@@H]1O` (stereo partly specified), the Cell growth (Leishmania donovani [31]) was 93%, the Ki (Leishmania donovani [10]) was 1120 µM and the Cell growth (Leishmania donovani [32]) was 80%. It also gave a Ratio [18] of 23.3.

In the case of `C=CCCCC(N)C[C@H]1OC(n2cnc3c(N)ncnc32)[C@H](O)[C@@H]1O` (stereo partly specified), the Cell growth (Leishmania donovani [33]) is reported as 97%, the Ki (Leishmania donovani [10]) is reported as 877 µM and the Thymidine uptake (Leishmania donovani [34]) is reported as 2880449 c.p.m. (mg of protein)-1. For the same molecule, the Cell growth (Leishmania donovani [35]) was 41%, the Thymidine uptake (Leishmania donovani [36]) was 1703083 c.p.m. (mg of protein)-1 and the Cell growth (Leishmania donovani [37]) was 65%. It also gave a Ratio [18] of 15.9.
